Paper PMC7649109 (International Journal for Parasitology: Drugs and Drug …, 2020)
Several values for one entry are separate records, joined by “and”; a condition that tells them apart may be missing. Equal values may be shown once. Read-outs that look alike come from different tables or passages of the source.

Experiments:
[1] = system: Trypanosoma congolense IL3000; test: resazurin viability assay, T. congolense IL3000 bloodstream forms; assay type: cell-based
In short: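 Bloodstream-form parasites were grown in MEM base with 10% goat serum, 14 μL/L β-mercaptoethanol, glutamine and antibiotics at 34 °C/5% CO2. Cells at 5 × 10^4/well were exposed to 23 doubling dilutions plus no-drug controls, with DMSO held at 1% (v/v) per well, for 48 h. Resazurin was then added for a further 24 h. EC50 is the mean ± SEM of ≥3 independent determinations.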

[2] = system: Trypanosoma congolense 6C3; test: resazurin viability assay, diminazene-resistant T. congolense clone 6C3; assay type: cell-based; details: for RF (Resistance factor): Table 6; for EC50: Trypanosoma congolense, T. congolense 6C3
In short: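 IL3000 and diminazene-resistant 6C3 T. congolense bloodstream forms grown in MEM base with 10% goat serum, 14 μL/L β-mercaptoethanol, glutamine and antibiotics at 34 °C/5% CO2. 5 × 10^4 cells/well exposed to 23 doubling dilutions (1% v/v DMSO) plus no-drug controls for 48 h, then resazurin for a further 24 h. EC50 from ≥3 independent determinations. RF = […]; unpaired two-tailed t-test versus IL3000.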

T. brucei S427WT = test: resazurin viability assay, T. brucei s427 wild-type bloodstream forms; assay type: cell-based; details: Trypanosoma brucei
In short: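 Bloodstream forms grown in complete HMI-9 with 10% fetal bovine serum at 37 °C/5% CO2. 2 × 10^4 cells/well were exposed for 48 h to 23 doubling dilutions of the test compound or extract, with no-drug controls and 1% (v/v) DMSO per well. Resazurin was then added for a further 24 h. EC50 is the mean ± SEM of at least 3 independent determinations.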

T. brucei B48 = test: resazurin viability assay, multi-drug resistant T. brucei B48; assay type: cell-based, Trypanosoma brucei; details: for R. F (Resistance factor): Table 1; for R. F (Resistance factor) / RF (Resistance factor): B48 versus s427 WT; for RF (Resistance factor): Table 5; for EC50: Trypanosoma brucei
In short: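 s427 wild-type and B48 T. b. brucei bloodstream forms cultured in HMI-9 with 10% FBS at 37 °C/5% CO2. Wells of 2 × 10^4 cells received 23 doubling dilutions (1% v/v DMSO) plus no-drug controls for 48 h, followed by resazurin and 24 h more incubation. EC50 from ≥3 independent determinations. […]; unpaired two-tailed t-test versus s427.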

[3] = cytotoxicity, resazurin assay on RAW 246.7 cell line; assay type: cell-based, murine; details: mouse, RAW 264.7 macrophage cells (also printed RAW 246.7)
RAW 246.7 cell line = test: as above; assay type: cell-based, murine
[4] = cytotoxicity, resazurin assay on U937 cell line; assay type: cell-based, human; details: human, U937 cells
U937 cell line = test: cytotoxicity, resazurin assay on U937 cell line; assay type: cell-based, human
[5] = read-out: EC50, AVG ± SEM, Table 2, control, footnote b: EC50 in μM
[6] = read-out: EC50, AVG ± SEM, Table 6, purified compounds, n = 3
[7] = read-out: EC50, AVG ± SEM, Table 5, purified compounds, T. b. brucei s427 WT, n = 3
[8] = read-out: EC50, AVG ± SEM, Table 5, purified compounds, T. b. brucei B48, n = 3

In the case of `N=C(N)c1ccc(/N=N/Nc2ccc(C(=N)N)cc2)cc1` [Diminazene], the EC50 [1, 5] is reported as 0.2 ± 0.03 µM, the EC50 [1, 6] is reported as 0.15 ± 0.03 µM and the “R. F (Resistance factor)” value ([2]; Table 2, 6C3 versus IL3000) is reported as 7.75. For the same compound, the “RF (Resistance factor)” value ([2]; 6C3 versus IL3000) was 9.81, the “RF (Resistance factor)” value ([2]; 6C3 versus IL3000, listed as diminazene) was 9.8 and the EC50 [2, 5] was 1.51 ± 0.09 µM. For the same compound, the EC50 [2, 6] was 1.45 ± 0.04 µM.

In the case of `N=C(N)c1ccc(OCCCCCOc2ccc(C(=N)N)cc2)cc1` [Pentamidine], the EC50 (T. brucei S427WT; read-out: EC50, AVG ± SEM, Table 1, control, footnote b: EC50 in μM, T. brucei s427 WT) is reported as 0.0031 ± 0.0003 µM, the EC50 (T. brucei S427WT; [7]) is reported as 0.0034 ± 0.0004 µM and the “R. F (Resistance factor)” value (T. brucei B48) is reported as 157.84. For the same compound, the “R. F (Resistance factor)” value (T. brucei B48; listed as pentamidine) was 158, the “RF (Resistance factor)” value (T. brucei B48) was 144.08 and the “RF (Resistance factor)” value (T. brucei B48; listed as pentamidine) was 144. It also gave an EC50 (T. brucei B48; read-out: EC50, AVG ± SEM, Table 1, control, footnote b: EC50 in μM, T. brucei B48) of 0.482 ± 0.02 µM and an EC50 (T. brucei B48; [8]) of 0.493 ± 0.04 µM.

With `C=CC(C)(C)c1c(O)cc2c(c1O)C(=O)C[C@@H](c1ccc(O)cc1)O2` [Compound 2, 6-(1,1-dimethylallyl)naringenin] the EC50 at 24 h [3] was 79.9 µg/mL and 235 µM, the “Selectivity Index (SI) Tbb427 WT” value (RAW 246.7 cell line; EC50 (RAW 246.7)/EC50 (T. b. brucei 427 WT)) was 35.7 and the “Selectivity Index (SI) TcoIL3000” value (RAW 246.7 cell line; EC50 (RAW 246.7)/EC50 (T. congolense IL3000)) was 14.0. For the same compound, the EC50 at 24 h [4] was 51.2 µg/mL and 150 µM, the “Selectivity Index (SI) Tbb427 WT” value (U937 cell line; EC50 (U937)/EC50 (T. b. brucei 427 WT)) was 22.8 and the “Selectivity Index (SI) TcoIL3000” value (U937 cell line; EC50 (U937)/EC50 (T. congolense IL3000)) was 9.0. The EC50 [1, 6] was 7.35 µg/mL and 21.6 µM, the EC50 (T. brucei S427WT; [7]) was 2.24 µg/mL and 6.58 µM and the “RF (Resistance factor)” value ([2]; 6C3 versus IL3000) was 0.77. For the same compound, the EC50 [2, 6] was 5.69 µg/mL and 16.7 µM, the “RF (Resistance factor)” value (T. brucei B48) was 1.02 and the EC50 (T. brucei B48; [8]) was 2.28 µg/mL and 6.69 µM.
